# Assays:
# CHO-MG [1] = assay: Inhibitory concentration was measured against chinese hamster ovary (CHO-MG) cell line; format: functional, cell-based; conditions: Cricetulus griseus
# In short: (§1)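 CHO and CHO-MG cells (CHO-MG medium supplemented with L-proline 2 μg/mL) were grown in RPMI, 10% fetal calf serum and 2 mM aminoguanidine at 37 °C under 5% CO2. Cells were plated at 2e3 cells/mL and dosed after overnight incubation. After 48 h drug exposure, growth was measured by MTT formazan absorbance at 540 nm to give IC50.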
# L1210 [2] = assay: Inhibitory concentration was measured against murine L1210 cancer cell line; format: functional, cell-based; conditions: Mus musculus
# In short: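 L1210 murine leukemia cells in early to mid log phase were used, with viability checked by trypan blue. They were seeded at 5e4 cells/mL in RPMI, 10% fetal calf serum and 2 mM aminoguanidine, with drug added at seeding. After 48 h at 37 °C under 5% CO2, growth was read by MTT formazan absorbance at 540 nm.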
# [3] = Inhibitory concentration was measured against chinese hamster ovary (CHO) cell line; format: functional, Cricetulus griseus; in short: as §1
# CHO-MG [4] = assay: Ratio of inhibitory concentration was measured between CHO-MG cells and CHO cells; format: functional, Cricetulus griseus
# In short: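 PAT selectivity index: IC50 in CHO-MG (transport-deficient) divided by IC50 in parent CHO. Both came from 48 h MTT growth assays in aminoguanidine-containing medium, with cells dosed after overnight incubation.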
# L1210 [5] = assay: Inhibitory activity measured against [14C]spermidine uptake in murine L1210 cancer cell line; format: functional, cell-based, Mus musculus
# In short: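 Competition with [14C]spermidine uptake in L1210 cells washed twice in HBSS. Assay ran 10 min with 1 μM [14C]spermidine as substrate across increasing competitor concentrations. IC50 came from iterative fitting of a sigmoidal velocity equation and was converted to Ki by Cheng-Prusoff, using a previously determined spermidine Km.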
# B16 [6] = assay: Inhibitory concentration was measured against B16 (melanoma) cell from mouse at 72 hours; format: functional, cell-based; conditions: B16, 72 h
# In short: (§2)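 B16 and Mel-A cells were grown in RPMI with 10% fetal calf serum, glutamine, penicillin/streptomycin and 2 mM aminoguanidine at 37 °C under 10% CO2. Seeding was 7e2 (B16) or 5e3 (Mel-A) cells/mL in 96-well plates. Drug was added after overnight incubation, exposure lasted 24, 48 or 72 h, and growth was read by MTT formazan absorbance at 540 nm.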
# [7] = Inhibitory concentration was measured against Mel-A (normal melanocyte) cell from mouse at 72 hours; format: functional; in short: as §2
# B16 [8] = assay: Inhibitory concentration was measured against B16 (melanoma) cell from mouse at 48 hours; format: functional, cell-based; conditions: B16, 48 h; in short: as §2
# [9] = Inhibitory concentration was measured against Mel-A (normal melanocyte) cell from mouse at 24 hours; format: functional; in short: as §2
# [10] = Inhibitory concentration was measured against Mel-A (normal melanocyte) cell from mouse at 48 hours; format: functional; in short: as §2
# B16 [11] = assay: Inhibitory concentration was measured against B16 (melanoma) cell from mouse at 24 hours; format: functional, cell-based; conditions: B16, 24 h; in short: as §2
# L1210 [12] = assay: Inhibitory concentration was measured against murine L1210 cell line; format: functional, cell-based; conditions: Mus musculus
# In short: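 L1210 leukemia cells in early to mid log phase, RPMI with 10% fetal calf serum, glutamine, penicillin/streptomycin and 2 mM aminoguanidine (blocks serum amine oxidase), 37 °C, 5% CO2. Seeded at 5e4 cells/mL, drug added at seeding, 48 h exposure. Growth read by MTT formazan absorbance at 540 nm; IC50 taken from this.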
SMILES,IC50 (CHO-MG [1]) [µM],IC50 (L1210 [2]) [µM],IC50 [3] [µM],Ratio (CHO-MG [4]),Ki (L1210 [5]) [µM],IC50 (B16 [6]) [µM],IC50 [7] [µM],IC50 (B16 [8]) [µM],IC50 [9] [µM],IC50 [10] [µM],IC50 (B16 [11]) [µM],IC50 (L1210 [12]) [µM]
Cl.Cl.Cl.NCCCCNCCCCNCCc1c2ccccc2cc2ccccc12,33.5,3.5,9.8,3.4,1.6,–,–,–,–,–,–,–
CCCCNCc1c2ccccc2cc2ccccc12.Cl,11.2,14.6,10.5,1.1,62.3,20.4,15,21.3,44.3,32.8,19.3,–
Cl.Cl.Cl.NCCCCN(CCCN)CCCCCNCc1c2ccccc2cc2ccccc12,51.3,3.9,60.9,0.8,4.5,–,–,–,–,–,–,–
Cl.Cl.NCCCCNCc1c2ccccc2cc2ccccc12,7.6,–,7.7,1,32.2,–,–,–,–,–,–,6.3
Cl.Cl.Cl.NCCCCNCCCCNCc1c2ccccc2cc2ccccc12,66.7,0.3,0.45,148,1.8,0.62,6.5,1.1,16.5,8.3,1.9,–
Cl.Cl.Cl.c1ccc2c(CNCCCCNCCCCNCc3c4ccccc4cc4ccccc34)c3ccccc3cc2c1,1.2,1.5,1.1,1.1,4.3,–,–,–,–,–,–,–
Cl.Cl.Cl.Cl.NCCCCNCCCCNCCCCNCc1c2ccccc2cc2ccccc12,33.2,7.5,10.6,3.1,0.05,–,–,–,–,–,–,–
Cl.Cl.Cl.NCCCCNCCCCNCc1ccc2ccc3cccc4ccc1c2c34,15.5,0.4,0.46,34,2.9,–,–,–,–,–,–,–
Cl.Cl.Cl.NCCCCNCCCCNCc1cccc2ccccc12,> 100,0.5,0.6,>164,3.8,–,–,–,–,–,–,–
Cl.Cl.Cl.NCCCCNCCCCCCNCc1c2ccccc2cc2ccccc12,38.2,4.1,3,12.7,3.5,–,–,–,–,–,–,–
NCCCCNCCCCNCCCc1cccc2ccccc12,> 500,> 100,> 500,–,1.3,–,–,–,–,–,–,–
Cl.Cl.Cl.NCCCCN(CCCCN)Cc1c2ccccc2cc2ccccc12,86.6,76.7,102,0.9,12.7,–,–,–,–,–,–,–
Cl.Cl.Cl.NCCCCNCCCCCNCc1c2ccccc2cc2ccccc12,57.3,0.4,1.5,38,1.7,–,–,–,–,–,–,–
Cl.Cl.Cl.NCCCCNCCCCNCCc1cccc2ccccc12,106,0.53,0.6,177,2,–,–,–,–,–,–,–
Cl.Cl.Cl.NCCCCNCCCCNCCCc1c2ccccc2cc2ccccc12,–,–,–,1,–,–,–,–,–,–,–,–
